Reference: ChEMBL document CHEMBL1124658, “Conformationally restricted analogues of the muscarinic agent N-methyl-N-(1-methyl-4-pyrrolidino-2-butynyl)acetamide” (J Med Chem, 1989)

Assays:
[1] = species: Cavia porcellus; assay: Equilibrium dissociation constant of the compound-receptor complex was determined by its ability to antagonize carbachol-induced contractions in the ileum (spasmolytic activity); assay type: functional
Summary of the method: (§1)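 Isolated guinea pig ileum in Tyrode solution (pH 7.4, 0.3 mM hexamethonium), 37 °C, isotonic recording at 1 g tension. Cumulative carbachol concentration–response curves (stepwise ×2.15) with at least three antagonist concentrations; dissociation constant from shifts, Schild slope checked where range allowed. Three determinations in triplicate.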

[2] = species: Cavia porcellus; assay: Maximum contractile response relative to that elicited by carbachol in guinea pig ileum; assay type: functional
Summary of the method: (§2)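 Guinea pig ileum in Tyrode (pH 7.4, 0.3 mM hexamethonium), 37 °C, isotonic contractions at 1 g tension; cumulative agonist concentration–response curves, concentration raised stepwise by a factor of 2.15; maximal contraction expressed relative to the carbachol maximum. Three determinations, each in triplicate.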

[3] = target: Muscarinic acetylcholine receptor; assay: Compound was tested for the concentration that inhibited the specific binding of (-)-[3H]-NMS to muscarinic acetylcholine receptor in the rat cerebral cortex.; assay type: tissue-based
Summary of the method: (§3)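 Rat (male Sprague–Dawley, 200–300 g) cerebral cortex homogenate, 10 mg wet tissue/mL in 50 mM Na–K phosphate pH 7.4. Incubated 30 min at 30 °C with 0.3 nM (–)-[3H]NMS plus unlabelled ligand; filtration assay. Nonspecific binding with 10 μM atropine. IC50 from one-site competition fit, corrected by Cheng–Prusoff to Ki; three experiments in triplicate.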

[4] = species: Mus musculus; assay: Antimuscarinic activity in intact mice was determined as the dose required to double the dose of oxotremorine inducing a predetermined tremor intensity.; assay type: functional
Summary of the method: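 Male Swiss–Webster mice (24–32 g), groups of six or more; antagonist given ip 200 μmol/kg, untreated controls. After 20 min, oxotremorine ED50 (iv) estimated by up-and-down method, end point intermittent spontaneous grade 2 tremor. Active compounds tested at two further doses; oxotremorine ED50 plotted against antagonist dose, dose doubling it found by linear regression.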

[5] = species: Cavia porcellus; assay: In vitro effective concentration required to elicit half-maximal contractile response in guinea pig ileum.
[6] = species: Cavia porcellus; assay: Dissociation constant of the compound-receptor complex.; assay type: functional
Summary of the method: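 Guinea pig ileum in Tyrode solution (pH 7.4) with 0.3 mM hexamethonium at 37 °C, contractions recorded isotonically at 1 g tension. Cumulative carbachol concentration–response curves were built in steps of a factor of 2.15, in the presence of at least three antagonist concentrations. Antagonism was analysed by Schild plots.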

[7] = species: Mus musculus; assay: Antimuscarinic activity in intact mice was determined as the dose required to double the dose of oxotremorine inducing a predetermined tremor intensity; assay type: functional
Summary of the method: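 Male Swiss–Webster mice (24–32 g) were given the compound ip at 200 μmol/kg in groups of six or more, with six untreated controls. Twenty minutes later the oxotremorine ED50 (iv) was found by the up-and-down method, with intermittent spontaneous grade 2 tremor as end point. Active compounds were tested at two more doses, and the doubling dose came from linear regression of oxotremorine ED50 against antagonist dose.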

[8] = target: Muscarinic acetylcholine receptor; assay: Compound was tested for the concentration that inhibited the specific binding of (-)-[3H]-NMS to muscarinic receptor in the rat cerebral cortex.; assay type: tissue-based; summary of the method: as §3
[9] = species: Cavia porcellus; assay: Maximum contractile response relative to that elicited by carbachol.; assay type: functional; summary of the method: as §2
[10] = species: Cavia porcellus; assay: In vitro effective concentration required to elicit half-maximal contractile response in guinea pig ileum.; remark: listed apart in the source
[11] = species: Cavia porcellus; assay: Equilibrium dissociation constant of the compound-receptor complex was determined by its ability to antagonize carbachol-induced contractions in the ileum (spasmolytic activity).; assay type: functional; summary of the method: as §1
[12] = target: Muscarinic acetylcholine receptor; assay: Compound was tested for the concentration that inhibited the specific binding of (-)-[3H]-NMS to muscarinic receptor in the rat cerebral cortex; assay type: tissue-based; summary of the method: as §3

Structure (SMILES)	Ki [3]	Kd [1]	Emax [2]	Tremorolytic dose [4]	also measured
CC(=O)N(C(C)=O)C(C)C#CCN1CCCC1 (stereo not drawn)	–	0.28 µM	0	3.2 µM/kg	–
CN1[C@@H]2CC[C@H]1C[C@@H](OC(=O)C(CO)c1ccccc1)C2 (stereo partly drawn) [ATROPINE]	–	–	–	–	Kd [6]: 0.0009 µM; Tremorolytic dose [7]: 0.57 µM/kg
CC(=O)N1CCCC1C#CCN1CCCC1 (stereo not drawn)	–	1.4 µM	0	–	Tremorolytic dose [7]: 6.3 µM/kg; Ki [8]: 0.67 µM
C[N+](C)(C)CCOC(N)=O.[Cl-] [CARBACHOL]	–	–	–	–	Kd [6]: 15.3 µM; Emax [9]: 1; EC50 [10]: 0.1 µM
CC(=O)N1CCCC1C#CCN(C)C (stereo not drawn)	–	–	0	119 µM/kg	Kd [11]: 125 µM; Ki [12]: 25.4 µM
CN1C(=O)CCC1C#CCN1CCCC1 (stereo not drawn)	–	–	–	78.3 µM/kg	Kd [6]: 45.3 µM; Emax [9]: 0; Ki [8]: 18.3 µM
CC(=O)N(C)C(C)C#CCN1CCCC1 (stereo not drawn)	–	–	0.83	0.6 µM/kg	–
CC(=O)N1CCCC1C#CC[N+](C)(C)C.[I-] (stereo not drawn)	6.1 µM	–	0.8	–	EC50 [5]: 7.5 µM
CC(=O)N1C(=O)CCC1C#CCN1CCCC1 (stereo not drawn)	0.78 µM	1.43 µM	0	3.5 µM/kg	–

Further lines, with some results ahead:

Ki [3]	Structure (SMILES)	Kd [1]	Emax [2]	Tremorolytic dose [4]	also measured
204 µM	CN(C)CC#CC1CCC(=O)N1C (stereo not drawn)	496 µM	0	>200 µM/kg	–
53.2 µM	CC(=O)N1C(=O)CCC1C#CCN(C)C (stereo not drawn)	95.6 µM	0	160 µM/kg	–
145 µM	CN1C(=O)CCC1C#CC[N+](C)(C)C.[I-] (stereo not drawn)	–	<0.6	–	EC50 [5]: > 500 µM
6.4 µM	CC(=O)N1C(=O)CCC1C#CC[N+](C)(C)C.[I-] (stereo not drawn)	–	0.78	–	EC50 [5]: 13.4 µM
